Activity calls are given as the source filed them. The rule behind the calls is not given here. Residues, ends and D or L forms follow the SMILES beside them. *: point of attachment. Cbz = O=C(OCc1ccccc1)*
Columns and labels:
[1] = molecular target: Replicase polyprotein 1ab (Severe acute respiratory syndrome coronavirus 2) (UniProt P0DTD1); assay: Binding affinity to recombinant hexa-His tagged SARS-COV2 main protease expressed in Escherichia coli at 300 nM by in-gel fluorescence analysis
Outline: (§1)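 E. coli-expressed Mpro was incubated with Alk-4d or Alk-4i at 30 °C for 1 h. Click chemistry followed at room temperature for 1 h in the dark, with final 25 μM TAMRA-azide, 1 mM TCEP, 100 μM THPTA and 1 mM CuSO4. Samples were boiled, run on 4–20% SDS-PAGE, scanned at ex 532/em 600 nm, and silver-stained to check loading.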

[2] = molecular target: Replicase polyprotein 1ab (Severe acute respiratory syndrome coronavirus 2) (UniProt P0DTD1); assay: Binding affinity to SARS-COV2 main protease at 30 uM preincubated with nirmatrelvir followed by compound addition measured over 6 hrs
Outline: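 Pulse-chase competition: recombinant Mpro was pretreated with 1.5 μM nirmatrelvir at 30 °C, then given 30 μM Alk-4i probe for various times. Click conjugation to TAMRA-azide was followed by SDS-PAGE and in-gel fluorescence (ex 532, em 600 nm). The nirmatrelvir dissociation half-life was derived from the labeling curve.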

HEK293T = assay: Binding affinity to proteome in HEK293T cells at 10 uM after 5 hrs; type: cell-based; settings: Homo sapiens
Outline: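 Parental HEK293T cells were treated with clickable probe at various concentrations for 5 h. Cells were harvested and lysed in NP40 buffer, and protein was normalised to 1 mg/mL. Lysates were click-conjugated to TAMRA azide, resolved by SDS-PAGE and imaged for in-gel fluorescence.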

[3] = molecular target: Replicase polyprotein 1ab (Severe acute respiratory syndrome coronavirus 2) (UniProt P0DTD1); assay: Binding affinity to recombinant hexa-His tagged SARS-COV2 main protease expressed in Escherichia coli incubated for 1 hr by SDS-PAGE gel electrophoresis method; outline: as §1
[4] = molecular target: Replicase polyprotein 1ab (Severe acute respiratory syndrome coronavirus 2) (UniProt P0DTD1); assay: Binding affinity to recombinant hexa-His tagged SARS-COV2 main protease expressed in Escherichia coli pretreated with (1R,2S,5S)-3-((S)-3,3-dimethyl-2-(2,2,2-trifluoroacetamido)butanoyl)-6,6-dimethyl-N-((S)-1-((S)-2-oxopyrrolidin-3-yl)but-3-yn-2-yl)-3-azabicyclo[3.1.0]hexane-2-carboxamide followed by compound addition by SDS-PAGE gel electrophoresis method
[5] = molecular target: Replicase polyprotein 1ab (Severe acute respiratory syndrome coronavirus 2) (UniProt P0DTD1); assay: Binding affinity to recombinant hexa-His tagged SARS-COV2 main protease expressed in Escherichia coli pretreated with nirmatrelvir followed by compound addition by SDS-PAGE gel electrophoresis method
[6] = molecular target: Replicase polyprotein 1ab (Severe acute respiratory syndrome coronavirus 2) (UniProt P0DTD1); assay: Binding affinity to recombinant hexa-His tagged SARS-COV2 main protease expressed in HEK293T cells by in-gel fluorescence analysis; type: cell-based
Outline: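 HEK293T cells were transiently transfected with an Mpro plasmid. At 24 h post-transfection, they were treated with probe (from a 1000× DMSO stock) in fresh DMEM/10% FBS. Cells were washed, lysed in NP40 buffer and normalised to 1 mg/mL protein. Lysates were click-conjugated to TAMRA-azide, then analysed by SDS-PAGE and fluorescence imaging.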

[7] = molecular target: Replicase polyprotein 1ab (Severe acute respiratory syndrome coronavirus 2) (UniProt P0DTD1); assay: Binding affinity to recombinant hexa-His tagged SARS-COV2 main protease expressed in Escherichia coli at 10 uM pretreated with (1R,2S,5S)-3-((S)-3,3-dimethyl-2-(2,2,2-trifluoroacetamido)butanoyl)-6,6-dimethyl-N-((S)-5,5,5-trifluoro-1-((S)-2- oxopyrrolidin-3-yl)pent-3-yn-2-yl)-3-azabicyclo[3.1.0]hexane-2-carboxamide
Outline: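 Competition labeling: recombinant Mpro (1 μg) was […] competitor and clickable probe at the indicated concentrations, at 30 °C for 1 h. TAMRA-azide click reaction, SDS-PAGE and in-gel fluorescence imaging (ex 532/em 600 nm) followed.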

[8] = molecular target: Replicase polyprotein 1ab (Severe acute respiratory syndrome coronavirus 2) (UniProt P0DTD1); assay: Inhibition of recombinant hexa-His tagged SARS-COV2 main protease expressed in Escherichia coli upto 30 uM using Dabcyl-KTSAVLQISGFRKM-E(Edans)-NH2 as substrate preincubated for 15 mins followed by substrate addition and measured after 1 hr by FRET assay; settings: time 75.0 min
Outline: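 Fluorescence (ex 340/em 475 nm) was read every 38 s for 1 h. IC50 came from initial velocities, in duplicate.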

SARS-CoV-2 [9] = assay: Antiviral activity against SARS-CoV-2 infected in HeLa cells expressing ACE2 pre-infected for 1 hr followed by compound addition and measured after 24 hrs; type: functional, organism-based; settings: Severe acute respiratory syndrome coronavirus 2
HeLa = assay: Cytotoxicity against human HeLa cells expressing ACE2 upto 10 uM after 20 hrs by Cell Titer-Glo luminescent cell viability assay; type: toxicity, cell-based
[10] = molecular target: Cathepsin B (Homo sapiens) (UniProt P07858); assay: Inhibition of human cathepsin B upto 40 uM preincubated for 20 mins
Outline: (§2)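 Z-FR-AMC was added at 10 μM. Fluorescence (ex 355/em 460 nm) was read at room temperature every 5 min for 2 h, and initial velocities came from the linear portion.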

[11] = molecular target: T1, Cathepsin K (Homo sapiens) (UniProt P43235); assay: Inhibition of human cathepsin K upto 40 uM preincubated for 20 mins
T1 sequence (whole entry): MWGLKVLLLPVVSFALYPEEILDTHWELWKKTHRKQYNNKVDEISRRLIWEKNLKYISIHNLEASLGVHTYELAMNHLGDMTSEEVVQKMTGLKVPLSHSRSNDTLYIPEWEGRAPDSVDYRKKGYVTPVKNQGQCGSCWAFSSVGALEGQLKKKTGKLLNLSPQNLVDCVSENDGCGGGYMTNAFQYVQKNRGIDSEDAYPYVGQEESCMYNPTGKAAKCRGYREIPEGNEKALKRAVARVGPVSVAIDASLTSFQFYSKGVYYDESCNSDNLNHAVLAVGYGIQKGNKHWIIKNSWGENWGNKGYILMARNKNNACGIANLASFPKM
Outline: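 Recombinant cathepsin K (0.042 nM) was preincubated with compound for 20 min in 50 mM NaOAc pH 5.5, 5 mM EDTA, 0.005% Triton X-100, 5 mM DTT and 1% DMSO. Z-FR-AMC was added at 5 μM. Fluorescence (ex 355/em 460 nm) was read at room temperature every 5 min for 2 h, and initial velocities came from the linear portion.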

[12] = molecular target: Procathepsin L (Homo sapiens) (UniProt P07711); assay: Inhibition of human cathepsin L upto 40 uM preincubated for 20 mins; outline: as §2
SARS-CoV-2 [13] = assay: Antiviral activity against SARS-CoV-2 infected in HeLa cells expressing ACE2 at 3 uM pre-infected for 1 hr followed by compound addition and measured after 24 hrs by RT-qPCR analysis; type: functional, Severe acute respiratory syndrome coronavirus 2

Procathepsin L (Homo sapiens), sequence (P07711 114-333 limits assumed): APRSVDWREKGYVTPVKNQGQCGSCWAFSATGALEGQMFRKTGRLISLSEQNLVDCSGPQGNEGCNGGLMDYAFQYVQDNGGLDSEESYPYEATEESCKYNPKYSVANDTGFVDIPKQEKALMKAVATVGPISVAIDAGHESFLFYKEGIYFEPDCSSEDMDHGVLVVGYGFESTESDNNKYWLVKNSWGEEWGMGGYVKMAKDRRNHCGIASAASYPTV

SMILES: C#CC[C@H](NC(=O)C(F)(F)F)C(=O)N1C[C@H]2[C@@H]([C@H]1C(=O)N[C@H](C#CC(F)(F)F)C[C@@H]1CCNC1=O)C2(C)C
- Activity [1]: Active
- Activity [2]: Active
- Activity (HEK293T): Active

SMILES: C#CC[C@H](NC(=O)C(F)(F)F)C(=O)N1C[C@H]2[C@@H]([C@H]1C(=O)N[C@H](C#C)C[C@@H]1CCNC1=O)C2(C)C
- Activity [3]: Active
- Activity [4]: inactive
- Activity [5]: inactive
- Activity [6]: Dose-Dependent Effect
- Activity [7]: inactive

SMILES: CC(C)C[C@H](NC(=O)OCc1ccccc1)C(=O)N[C@H](C#N)CCC(N)=O
- inhibition [8]: inactive

SMILES: CC(C)(C)[C@H](NC(=O)C(F)(F)F)C(=O)N1C[C@H]2[C@@H]([C@H]1C(=O)N[C@H](C#CC(F)(F)F)C[C@@H]1CCNC1=O)C2(C)C
- Activity (SARS-CoV-2 [9]): Dose-Dependent Effect
- Activity (HeLa): Non-Toxic

SMILES: CC(C)C[C@H](NC(=O)OCc1ccccc1)C(=O)N[C@H](C=O)CCC(N)=O (Cbz-Leu-Gln-aldehyde)
- inhibition [8]: inactive

SMILES: C#C[C@H](C[C@@H]1CCNC1=O)NC(=O)[C@@H]1[C@@H]2[C@H](CN1C(=O)[C@@H](NC(=O)C(F)(F)F)C(C)(C)C)C2(C)C
- inhibition [10]: inactive
- inhibition [11]: inactive
- inhibition [12]: inactive
- Activity (SARS-CoV-2 [9]): Dose-Dependent Effect
- Activity (SARS-CoV-2 [13]): 100%
